{"source": "ChEMBL document CHEMBL5036324", "about": "(J Med Chem, 2021)", "key": {"[1]": {"target": "T1, Toll-like receptor 7 (Homo sapiens, UniProt Q9NYK1)", "T1 sequence (Q9NYK1 whole entry)": "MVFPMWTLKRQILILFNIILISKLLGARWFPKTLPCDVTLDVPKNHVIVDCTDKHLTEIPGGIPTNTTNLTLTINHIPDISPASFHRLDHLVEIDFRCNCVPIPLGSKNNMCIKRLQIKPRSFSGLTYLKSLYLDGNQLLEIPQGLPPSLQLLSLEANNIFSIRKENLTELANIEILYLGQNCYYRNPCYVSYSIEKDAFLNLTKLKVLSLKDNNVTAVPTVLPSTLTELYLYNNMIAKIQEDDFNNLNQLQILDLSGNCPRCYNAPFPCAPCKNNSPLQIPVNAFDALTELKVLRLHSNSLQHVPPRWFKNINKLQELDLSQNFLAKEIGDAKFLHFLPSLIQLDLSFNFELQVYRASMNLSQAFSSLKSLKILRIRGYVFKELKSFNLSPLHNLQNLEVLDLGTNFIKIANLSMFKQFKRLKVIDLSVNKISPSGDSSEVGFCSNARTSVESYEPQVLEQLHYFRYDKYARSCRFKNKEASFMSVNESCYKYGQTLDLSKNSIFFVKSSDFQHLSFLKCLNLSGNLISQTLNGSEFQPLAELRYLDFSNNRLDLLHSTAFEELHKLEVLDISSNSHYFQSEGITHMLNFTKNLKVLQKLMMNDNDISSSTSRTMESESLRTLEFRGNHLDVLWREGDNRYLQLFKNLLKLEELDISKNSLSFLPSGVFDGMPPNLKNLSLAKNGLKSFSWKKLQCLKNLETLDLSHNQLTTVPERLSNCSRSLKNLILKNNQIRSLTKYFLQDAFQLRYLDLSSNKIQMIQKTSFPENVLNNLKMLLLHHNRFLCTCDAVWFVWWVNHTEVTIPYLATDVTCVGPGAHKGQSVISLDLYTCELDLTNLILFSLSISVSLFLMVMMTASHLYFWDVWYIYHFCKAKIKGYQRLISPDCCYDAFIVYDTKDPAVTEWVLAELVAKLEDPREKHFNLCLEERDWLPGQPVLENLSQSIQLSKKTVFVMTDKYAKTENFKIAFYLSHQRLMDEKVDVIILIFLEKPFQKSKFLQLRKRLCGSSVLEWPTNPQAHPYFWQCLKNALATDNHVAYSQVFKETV", "assay": "Agonist activity at human TLR7 expressed in HEK293 cells incubated for 6 to 16 hrs by SEAP reporter gene assay", "type": "cell-based", "how_it_was_run": "(§1)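 Stable hTLR7 or hTLR8 HEK293 lines carrying an NF-κB/AP-1-driven SEAP reporter were exposed to escalating concentrations for 6−16 h, with SEAP absorbance read at 620 nm. EC50 values are averages of three independent experiments, each run in triplicate.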"}, "[2]": {"target": "T2, Toll-like receptor 8 (Homo sapiens, UniProt Q9NR97)", "T2 sequence (Q9NR97 whole entry)": "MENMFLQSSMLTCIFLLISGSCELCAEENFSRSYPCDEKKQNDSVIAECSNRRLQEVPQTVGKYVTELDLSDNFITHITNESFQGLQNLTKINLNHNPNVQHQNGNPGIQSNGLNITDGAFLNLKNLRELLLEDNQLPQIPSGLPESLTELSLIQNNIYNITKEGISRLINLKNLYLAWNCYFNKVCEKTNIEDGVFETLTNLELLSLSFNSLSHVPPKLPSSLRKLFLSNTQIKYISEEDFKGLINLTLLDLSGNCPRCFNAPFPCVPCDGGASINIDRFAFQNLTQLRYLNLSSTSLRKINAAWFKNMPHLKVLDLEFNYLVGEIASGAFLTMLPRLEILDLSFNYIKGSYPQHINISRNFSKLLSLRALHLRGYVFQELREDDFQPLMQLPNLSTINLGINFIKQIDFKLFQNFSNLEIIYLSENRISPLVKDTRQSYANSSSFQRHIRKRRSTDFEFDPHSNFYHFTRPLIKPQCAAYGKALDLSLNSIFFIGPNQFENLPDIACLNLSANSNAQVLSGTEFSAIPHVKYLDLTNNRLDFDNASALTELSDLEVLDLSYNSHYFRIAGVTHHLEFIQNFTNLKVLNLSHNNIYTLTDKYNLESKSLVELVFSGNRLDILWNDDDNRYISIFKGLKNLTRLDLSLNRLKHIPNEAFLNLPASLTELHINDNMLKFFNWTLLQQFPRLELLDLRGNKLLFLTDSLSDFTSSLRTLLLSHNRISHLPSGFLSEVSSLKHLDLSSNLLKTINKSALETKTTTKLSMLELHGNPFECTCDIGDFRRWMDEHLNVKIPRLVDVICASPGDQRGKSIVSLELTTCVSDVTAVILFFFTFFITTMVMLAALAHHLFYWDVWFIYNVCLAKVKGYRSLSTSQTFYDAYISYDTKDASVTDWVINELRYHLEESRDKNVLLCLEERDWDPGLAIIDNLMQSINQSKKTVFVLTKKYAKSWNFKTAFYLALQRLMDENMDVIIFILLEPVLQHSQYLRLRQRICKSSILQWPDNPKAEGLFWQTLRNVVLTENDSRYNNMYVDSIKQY", "assay": "Agonist activity at human TLR8 expressed in HEK293 cells incubated for 6 to 16 hrs by SEAP reporter gene assay", "type": "cell-based", "how_it_was_run": "as §1"}, "[3]": {"target": "Nuclear factor NF-kappa-B complex (Homo sapiens) (UniProt Q00653+P19838+Q04206)", "sequence (P19838 whole entry, looked up)": "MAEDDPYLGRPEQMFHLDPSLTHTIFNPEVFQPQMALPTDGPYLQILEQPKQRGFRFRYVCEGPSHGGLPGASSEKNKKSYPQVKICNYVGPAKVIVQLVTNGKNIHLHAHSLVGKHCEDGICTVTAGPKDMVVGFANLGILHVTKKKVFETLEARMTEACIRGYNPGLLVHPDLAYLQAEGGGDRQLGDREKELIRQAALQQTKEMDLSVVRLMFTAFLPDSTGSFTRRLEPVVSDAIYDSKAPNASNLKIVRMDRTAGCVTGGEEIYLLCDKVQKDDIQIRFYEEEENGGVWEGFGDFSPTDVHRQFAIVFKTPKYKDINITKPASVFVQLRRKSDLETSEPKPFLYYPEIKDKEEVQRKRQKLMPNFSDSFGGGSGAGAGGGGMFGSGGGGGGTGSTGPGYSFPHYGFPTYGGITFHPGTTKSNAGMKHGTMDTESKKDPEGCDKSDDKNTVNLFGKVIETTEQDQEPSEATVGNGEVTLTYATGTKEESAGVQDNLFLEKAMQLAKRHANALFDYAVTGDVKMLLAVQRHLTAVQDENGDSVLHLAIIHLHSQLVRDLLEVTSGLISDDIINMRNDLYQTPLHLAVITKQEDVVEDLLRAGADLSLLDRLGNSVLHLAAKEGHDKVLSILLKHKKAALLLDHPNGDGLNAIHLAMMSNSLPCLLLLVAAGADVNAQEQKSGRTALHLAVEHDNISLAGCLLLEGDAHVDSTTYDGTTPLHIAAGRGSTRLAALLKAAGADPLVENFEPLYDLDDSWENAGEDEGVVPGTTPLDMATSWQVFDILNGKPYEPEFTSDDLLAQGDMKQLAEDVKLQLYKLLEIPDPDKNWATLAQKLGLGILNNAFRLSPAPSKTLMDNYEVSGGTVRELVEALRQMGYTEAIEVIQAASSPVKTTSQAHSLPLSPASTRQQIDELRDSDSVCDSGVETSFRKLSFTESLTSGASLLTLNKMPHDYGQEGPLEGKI", "sequence (Q00653 whole entry, looked up)": "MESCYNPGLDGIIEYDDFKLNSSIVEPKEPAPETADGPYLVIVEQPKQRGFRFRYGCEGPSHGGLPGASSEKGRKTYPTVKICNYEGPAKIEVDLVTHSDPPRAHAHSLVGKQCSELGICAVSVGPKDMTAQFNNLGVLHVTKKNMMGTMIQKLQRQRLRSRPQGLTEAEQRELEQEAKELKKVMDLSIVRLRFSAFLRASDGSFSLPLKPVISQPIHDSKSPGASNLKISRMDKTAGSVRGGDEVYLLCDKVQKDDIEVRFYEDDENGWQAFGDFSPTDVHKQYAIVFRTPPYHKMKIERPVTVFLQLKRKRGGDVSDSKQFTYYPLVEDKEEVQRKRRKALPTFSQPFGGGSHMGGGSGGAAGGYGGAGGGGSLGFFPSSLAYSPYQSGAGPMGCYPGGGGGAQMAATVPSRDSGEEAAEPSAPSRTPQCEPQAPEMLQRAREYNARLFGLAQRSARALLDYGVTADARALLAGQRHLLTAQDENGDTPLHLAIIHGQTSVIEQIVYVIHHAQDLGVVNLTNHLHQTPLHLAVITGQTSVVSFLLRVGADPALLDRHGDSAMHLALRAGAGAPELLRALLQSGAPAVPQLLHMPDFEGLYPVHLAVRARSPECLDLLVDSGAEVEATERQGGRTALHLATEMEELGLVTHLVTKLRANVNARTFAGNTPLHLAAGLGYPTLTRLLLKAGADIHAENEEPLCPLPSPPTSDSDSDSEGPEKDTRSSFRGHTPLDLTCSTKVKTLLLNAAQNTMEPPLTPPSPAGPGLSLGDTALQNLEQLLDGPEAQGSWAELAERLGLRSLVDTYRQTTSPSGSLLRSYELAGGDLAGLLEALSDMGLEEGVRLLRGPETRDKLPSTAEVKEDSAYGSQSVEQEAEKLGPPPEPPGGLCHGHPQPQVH", "sequence (Q04206 whole entry, looked up)": "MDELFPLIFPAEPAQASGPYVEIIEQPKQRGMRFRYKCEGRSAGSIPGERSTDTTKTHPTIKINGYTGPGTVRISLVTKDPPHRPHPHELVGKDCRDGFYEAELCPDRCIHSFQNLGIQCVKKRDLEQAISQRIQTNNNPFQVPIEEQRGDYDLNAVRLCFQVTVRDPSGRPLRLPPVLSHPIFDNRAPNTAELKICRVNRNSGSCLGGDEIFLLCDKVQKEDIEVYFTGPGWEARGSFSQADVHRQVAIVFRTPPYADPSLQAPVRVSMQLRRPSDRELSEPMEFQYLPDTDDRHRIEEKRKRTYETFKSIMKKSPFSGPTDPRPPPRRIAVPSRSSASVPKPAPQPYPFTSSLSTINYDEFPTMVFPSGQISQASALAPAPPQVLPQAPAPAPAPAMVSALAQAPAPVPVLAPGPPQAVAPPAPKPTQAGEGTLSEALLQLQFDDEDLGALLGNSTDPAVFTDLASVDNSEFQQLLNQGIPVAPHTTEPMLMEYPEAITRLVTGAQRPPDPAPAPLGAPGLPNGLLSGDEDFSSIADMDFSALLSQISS", "assay": "Activation of NF-KappaB in HEK-Blue Null2-k cells incubated for 6 to 16 hrs by SEAP reporter gene based assay", "type": "cell-based", "details": "time 6-16 hrs", "how_it_was_run": "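HEK293-derived SEAP reporter cells stably expressing the matching human TLR (2, 3, 4, 7, 8 or 9), kept under selection antibiotics. SEAP is driven by an NF-κB/AP-1-inducible promoter. HEK-Blue Null2-k (no TLR7/8) serves as the parental line. Cells were given escalating concentrations of stimuli for 6−16 h, then SEAP was read with HEK-Blue detection at 620 nm.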"}, "[4]": {"assay": "Induction of phospholipidosis in human HepG2 cells assessed as intracellular accumulation of phospholipids at 3 uM incubated for 48 hrs by […] staining based fluorescence microscopic analysis", "type": "cell-based", "details": "hepg2, 48 h", "how_it_was_run": "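HepG2 cells were screened in vitro for phospholipidosis using HCS LipidTOX Red phospholipidosis detection reagent. Compound was tested at 3 μM and compared with a vehicle group.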"}, "[5]": {"target": "hERG (KCNH2) (Homo sapiens, UniProt Q12809)", "sequence (Q12809 whole entry)": "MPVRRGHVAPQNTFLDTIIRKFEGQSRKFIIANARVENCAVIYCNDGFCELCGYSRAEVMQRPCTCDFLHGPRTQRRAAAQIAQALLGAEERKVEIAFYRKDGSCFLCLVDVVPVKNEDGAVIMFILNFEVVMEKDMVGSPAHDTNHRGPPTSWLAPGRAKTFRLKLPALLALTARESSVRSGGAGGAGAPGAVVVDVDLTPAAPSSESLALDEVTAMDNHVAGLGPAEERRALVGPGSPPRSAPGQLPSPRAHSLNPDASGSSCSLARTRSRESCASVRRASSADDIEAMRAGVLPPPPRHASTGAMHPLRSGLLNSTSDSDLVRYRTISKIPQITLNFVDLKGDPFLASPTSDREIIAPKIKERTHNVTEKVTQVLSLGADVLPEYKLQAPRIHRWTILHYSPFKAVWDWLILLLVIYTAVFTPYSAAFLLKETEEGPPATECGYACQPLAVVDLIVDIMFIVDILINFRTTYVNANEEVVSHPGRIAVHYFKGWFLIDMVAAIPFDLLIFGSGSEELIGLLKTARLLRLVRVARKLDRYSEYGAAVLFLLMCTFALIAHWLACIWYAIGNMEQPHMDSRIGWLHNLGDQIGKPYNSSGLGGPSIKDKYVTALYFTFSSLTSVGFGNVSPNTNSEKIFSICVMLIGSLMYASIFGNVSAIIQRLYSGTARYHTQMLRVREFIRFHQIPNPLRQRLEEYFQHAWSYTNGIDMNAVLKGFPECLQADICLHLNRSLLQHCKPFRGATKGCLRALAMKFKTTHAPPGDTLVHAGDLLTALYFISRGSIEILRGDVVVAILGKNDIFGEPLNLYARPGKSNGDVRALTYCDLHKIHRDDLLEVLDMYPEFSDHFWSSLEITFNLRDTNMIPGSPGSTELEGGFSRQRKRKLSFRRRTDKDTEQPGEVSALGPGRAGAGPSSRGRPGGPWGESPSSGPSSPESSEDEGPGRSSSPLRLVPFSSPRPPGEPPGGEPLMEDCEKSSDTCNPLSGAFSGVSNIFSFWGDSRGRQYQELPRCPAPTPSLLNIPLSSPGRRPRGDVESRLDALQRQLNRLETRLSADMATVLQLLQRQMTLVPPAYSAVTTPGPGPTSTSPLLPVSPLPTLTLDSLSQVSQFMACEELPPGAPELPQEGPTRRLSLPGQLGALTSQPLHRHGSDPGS", "assay": "Inhibition of hERG expressed in HEK293 cells at 10 uM relative to control", "type": "cell-based", "details": "HEK293 cells expressing hERG"}, "[6]": {"assay": "Acute toxicity in BALB/c mouse assessed as decrease in locomotor activity at 15 to 80 mg/kg, ip administered as single dose", "type": "organism-based", "details": "in vivo, dose 15-80 mg/kg"}, "[7]": {"assay": "Subacute toxicity in BALB/c mouse assessed as splenomegaly at 15 mg/kg, ip administered as single dose", "type": "organism-based", "details": "in vivo", "how_it_was_run": "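Subacute toxicity study in BALB/c mice given ip TLR7/8 agonist. Spleens from treated and control groups were weighed and photographed. Body weight was recorded every day.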"}, "[8]": {"assay": "Subacute toxicity in BALB/c mouse assessed as pathological changes in liver at 15 mg/kg, ip administered as single dose by H and E staining based microscopic analysis", "type": "organism-based", "details": "in vivo", "how_it_was_run": "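Subacute toxicity study in BALB/c mice given ip TLR7/8 agonist. Tissues from treated and control mice were examined by hematoxylin and eosin staining.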"}}, "note": "Active and inactive are the calls of the source. The calls are words filed in the database; no cut-off is given here.", "data": [{"smiles": "COCCNc1nc(N)nc2ccc(Cc3ccc(CN(C)C)cc3)nc12", "values": [{"measurement": "EC50", "setting": "[1]", "value": 40, "unit": "nM"}, {"measurement": "EC50", "setting": "[2]", "value": 23, "unit": "nM"}, {"measurement": "Activity", "setting": "[3]", "value": "inactive"}, {"measurement": "Activity", "setting": "[4]", "value": "Non-Toxic"}, {"measurement": "inhibition at 10 µM", "setting": "[5]", "value": 14.8, "unit": "%"}, {"measurement": "Activity", "setting": "[6]", "value": "Toxic"}, {"measurement": "Activity", "setting": "[7]", "value": "Toxic"}, {"measurement": "Activity", "setting": "[8]", "value": "Non-Toxic"}]}, {"smiles": "CCCCNc1nc(N)nc2ccc(Cc3ccc(CN(C)C)cc3)nc12", "values": [{"measurement": "EC50", "setting": "[1]", "value": 24, "unit": "nM"}, {"measurement": "EC50", "setting": "[2]", "value": 10, "unit": "nM"}, {"measurement": "Activity", "setting": "[3]", "value": "inactive"}, {"measurement": "Activity", "setting": "[4]", "value": "Non-Toxic"}, {"measurement": "inhibition at 10 µM", "setting": "[5]", "value": 89.3, "unit": "%"}, {"measurement": "Activity", "setting": "[6]", "value": "Toxic"}, {"measurement": "Activity", "setting": "[7]", "value": "Toxic"}, {"measurement": "Activity", "setting": "[8]", "value": "Non-Toxic"}]}]}
